ChEMBL document CHEMBL1921735, “Antibacterial optimization of 4-aminothiazolyl analogues of the natural product GE2270 A: identification of the cycloalkylcarboxylic acids” (J Med Chem, 2011)
≈ marks a conversion by molar mass, not a printed value. Calls of active or inactive are those of the source.

Columns and labels:
Staphylococcus aureus [1] = assay: Antibacterial activity against methicillin-resistant Staphylococcus aureus isolate A4.018 by CLSI M07-A8 method; type: functional
Enterococcus faecalis [2] = assay: Antibacterial activity against Enterococcus faecalis ATCC 29212 by CLSI M07-A8 method; type: functional
Summary of the method: (§1)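 Broth microdilution MIC run per CLSI M07-A8 (2009).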

Enterococcus faecium = assay: Antibacterial activity against Enterococcus faecium 7130724 by CLSI M07-A8 method; type: functional; summary of the method: as §1
Escherichia coli = assay: Antibacterial activity against Escherichia coli S30 assessed as inhibition of protein synthesis after 2 hrs by luminescence analysis; settings: S30, 2 h
Streptococcus pyogenes = assay: Antibacterial activity against Streptococcus pyogenes ATCC BAA-595 by CLSI M07-A8 method; type: functional; summary of the method: as §1
Streptococcus pneumoniae = assay: Antibacterial activity against Streptococcus pneumoniae by CLSI M07-A8 method; type: functional, organism-based; summary of the method: as §1
Staphylococcus aureus [3] = assay: Antibacterial activity against Staphylococcus aureus ATCC 49951 infected in CD1 mouse assessed as protection against bacterial infection administered 5 hrs post infection measured on day 5; type: functional
Summary of the method: (§2)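 Mouse lethal systemic infection: ip injection of 1 × 10^8 cfu/mouse (10−100× minimal lethal dose), E. faecalis in 50% sterile rat fecal extract, S. aureus in 0.9% NaCl. Therapy by tail-vein bolus at several doses, six mice per group. Started immediately for E. faecalis; at 1 and 5 h post-inoculation for S. aureus.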

Enterococcus faecalis [4] = assay: Antibacterial activity against Enterococcus faecalis isolate NB04025 infected in CD1 mouse assessed as protection against bacterial infection administered immediately after infection measured on day 5; type: functional; settings: isolate NB04025, 120 h; summary of the method: as §2
Staphylococcus aureus [5] = assay: Antibacterial activity against GE2270-A-resistant Staphylococcus aureus harboring tufA G258D mutant gene by CLSI M07-A8 method; type: functional
[6] = Chemical stability of the compound in 15% v/v NaOH, 5% PEG-300, 0.9% saline, 55% v/v water at pH 7.2 to 7.8; type: physicochemical; settings: buffer

Compound	MIC (Staphylococcus aureus [1])	MIC (Enterococcus faecalis [2])	MIC (Enterococcus faecium)	IC50 (Escherichia coli)	MIC (Streptococcus pyogenes)	Activity (Streptococcus pneumoniae)	ED50 (Staphylococcus aureus [3])	ED50 (Enterococcus faecalis [4])	Activity (Staphylococcus aureus [5])	Stability [6]
CNC(=O)C[C@@H]1NC(=O)c2csc(n2)-c2ccc(-c3nc(NC(=O)CCCO)cs3)nc2-c2csc(n2)-c2csc(n2)[C@H]([C@@H](O)c2ccccc2)NC(=O)CNC(=O)c2nc(sc2COC)[C@H](C(C)C)NC(=O)c2nc1sc2C	1 µg/mL (≈ 0.846 µM)	0.5 µg/mL (≈ 0.423 µM)	0.5 µg/mL (≈ 0.423 µM)	> 16000 nM	> 32 µg/mL	Active				
CNC(=O)C[C@@H]1NC(=O)c2csc(n2)-c2ccc(-c3nc(NC(=O)OCCCC(N)=O)cs3)nc2-c2csc(n2)-c2csc(n2)[C@H]([C@@H](O)c2ccccc2)NC(=O)CNC(=O)c2nc(sc2COC)[C@H](C(C)C)NC(=O)c2nc1sc2C	0.5 µg/mL (≈ 0.408 µM)	0.25 µg/mL (≈ 0.204 µM)	0.25 µg/mL (≈ 0.204 µM)	2400 nM	> 32 µg/mL	Active				
CNC(=O)C[C@@H]1NC(=O)c2csc(n2)-c2ccc(-c3nc(NC(=O)OCCCC(=O)O)cs3)nc2-c2csc(n2)-c2csc(n2)[C@H]([C@@H](O)c2ccccc2)NC(=O)CNC(=O)c2nc(sc2COC)[C@H](C(C)C)NC(=O)c2nc1sc2C	0.06 µg/mL (≈ 0.0489 µM)	0.03 µg/mL (≈ 0.0245 µM)	0.06 µg/mL (≈ 0.0489 µM)		1 µg/mL (≈ 0.815 µM)	Active	5.4 mg/kg	3.1 mg/kg	inactive	
CNC(=O)C[C@@H]1NC(=O)c2csc(n2)-c2ccc(-c3nc(NC(=O)c4cnc(C(=O)O)cn4)cs3)nc2-c2csc(n2)-c2csc(n2)[C@H]([C@@H](O)c2ccccc2)NC(=O)CNC(=O)c2nc(sc2COC)[C@H](C(C)C)NC(=O)c2nc1sc2C	0.5 µg/mL (≈ 0.401 µM)	0.25 µg/mL (≈ 0.201 µM)	0.25 µg/mL (≈ 0.201 µM)		8 µg/mL (≈ 6.42 µM)	Active	13.9 mg/kg	2.2 mg/kg		
CNC(=O)C[C@@H]1NC(=O)c2csc(n2)-c2ccc(-c3nc(NC(=O)CCCCN)cs3)nc2-c2csc(n2)-c2csc(n2)[C@H]([C@@H](O)c2ccccc2)NC(=O)CNC(=O)c2nc(sc2COC)[C@H](C(C)C)NC(=O)c2nc1sc2C	1 µg/mL (≈ 0.836 µM)	0.5 µg/mL (≈ 0.418 µM)	1 µg/mL (≈ 0.836 µM)	1900 nM	4 µg/mL (≈ 3.35 µM)	Active				
CNC(=O)C[C@@H]1NC(=O)c2csc(n2)-c2ccc(-c3nc(NC(=O)CCCN(C)C)cs3)nc2-c2csc(n2)-c2csc(n2)[C@H]([C@@H](O)c2ccccc2)NC(=O)CNC(=O)c2nc(sc2COC)[C@H](C(C)C)NC(=O)c2nc1sc2C	1 µg/mL (≈ 0.827 µM)	0.5 µg/mL (≈ 0.413 µM)	1 µg/mL (≈ 0.827 µM)	2600 nM	4 µg/mL (≈ 3.31 µM)	Active				
CNC(=O)C[C@@H]1NC(=O)c2csc(n2)-c2ccc(-c3nc(NC(=O)CCCCC(=O)O)cs3)nc2-c2csc(n2)-c2csc(n2)[C@H]([C@@H](O)c2ccccc2)NC(=O)CNC(=O)c2nc(sc2COC)[C@H](C(C)C)NC(=O)c2nc1sc2C	0.125 µg/mL (≈ 0.102 µM)	0.06 µg/mL (≈ 0.049 µM)	0.125 µg/mL (≈ 0.102 µM)	1200 nM	4 µg/mL (≈ 3.27 µM)	Active	10.5 mg/kg	5.5 mg/kg	inactive	
CNC(=O)C[C@@H]1NC(=O)c2csc(n2)-c2ccc(-c3nc(NC(=O)OCCOCCOCCOC)cs3)nc2-c2csc(n2)-c2csc(n2)[C@H]([C@@H](O)c2ccccc2)NC(=O)CNC(=O)c2nc(sc2COC)[C@H](C(C)C)NC(=O)c2nc1sc2C	4 µg/mL (≈ 3.11 µM)	0.5 µg/mL (≈ 0.389 µM)	0.5 µg/mL (≈ 0.389 µM)	10800 nM	> 32 µg/mL	Active				
CNC(=O)C[C@@H]1NC(=O)c2csc(n2)-c2ccc(-c3nc(NC(=O)O[C@H]4CC[C@H](C(=O)O)CC4)cs3)nc2-c2csc(n2)-c2csc(n2)[C@H]([C@@H](O)c2ccccc2)NC(=O)CNC(=O)c2nc(sc2COC)[C@H](C(C)C)NC(=O)c2nc1sc2C	0.125 µg/mL (≈ 0.0987 µM)	0.06 µg/mL (≈ 0.0474 µM)	0.03 µg/mL (≈ 0.0237 µM)		2 µg/mL (≈ 1.58 µM)	Active	4.3 mg/kg	0.2 mg/kg		> 1 weeks
CNC(=O)C[C@@H]1NC(=O)c2csc(n2)-c2ccc(-c3nc(NC(=O)[C@H](CN)CCC(=O)O)cs3)nc2-c2csc(n2)-c2csc(n2)[C@H]([C@@H](O)c2ccccc2)NC(=O)CNC(=O)c2nc(sc2COC)[C@H](C(C)C)NC(=O)c2nc1sc2C	1 µg/mL (≈ 0.807 µM)	0.5 µg/mL (≈ 0.403 µM)	1 µg/mL (≈ 0.807 µM)		> 32 µg/mL	Active	9.5 mg/kg	> 60 mg/kg	inactive	
CNC(=O)C[C@@H]1NC(=O)c2csc(n2)-c2ccc(-c3nc(NC(=O)c4ccc(C(=O)O)cn4)cs3)nc2-c2csc(n2)-c2csc(n2)[C@H]([C@@H](O)c2ccccc2)NC(=O)CNC(=O)c2nc(sc2COC)[C@H](C(C)C)NC(=O)c2nc1sc2C	0.25 µg/mL (≈ 0.201 µM)	0.125 µg/mL (≈ 0.1 µM)	< 0.06 µg/mL		4 µg/mL (≈ 3.21 µM)	Active	4.4 mg/kg	0.8 mg/kg		
CNC(=O)C[C@@H]1NC(=O)c2csc(n2)-c2ccc(-c3nc(NC(=O)O[C@H]4CC[C@H](N)CC4)cs3)nc2-c2csc(n2)-c2csc(n2)[C@H]([C@@H](O)c2ccccc2)NC(=O)CNC(=O)c2nc(sc2COC)[C@H](C(C)C)NC(=O)c2nc1sc2C	1 µg/mL (≈ 0.808 µM)	0.5 µg/mL (≈ 0.404 µM)	0.5 µg/mL (≈ 0.404 µM)		8 µg/mL (≈ 6.46 µM)	Active	19.3 mg/kg	< 3.3 mg/kg	inactive	
CNC(=O)C[C@@H]1NC(=O)c2csc(n2)-c2ccc(-c3nc(NC(=O)C(F)(F)F)cs3)nc2-c2csc(n2)-c2csc(n2)[C@H]([C@@H](O)c2ccccc2)NC(=O)CNC(=O)c2nc(sc2COC)[C@H](C(C)C)NC(=O)c2nc1sc2C	> 32 µg/mL	1 µg/mL (≈ 0.839 µM)	1 µg/mL (≈ 0.839 µM)	> 32000 nM	> 32 µg/mL	Active				
CNC(=O)C[C@@H]1NC(=O)c2csc(n2)-c2ccc(-c3nc(NC(=O)CCCCC(=O)OC)cs3)nc2-c2csc(n2)-c2csc(n2)[C@H]([C@@H](O)c2ccccc2)NC(=O)CNC(=O)c2nc(sc2COC)[C@H](C(C)C)NC(=O)c2nc1sc2C	> 32 µg/mL	4 µg/mL (≈ 3.23 µM)	2 µg/mL (≈ 1.61 µM)	> 32000 nM	> 32 µg/mL	Active				
CNC(=O)C[C@@H]1NC(=O)c2csc(n2)-c2ccc(-c3nc(NC(=O)CCCCP(=O)(O)O)cs3)nc2-c2csc(n2)-c2csc(n2)[C@H]([C@@H](O)c2ccccc2)NC(=O)CNC(=O)c2nc(sc2COC)[C@H](C(C)C)NC(=O)c2nc1sc2C	> 32 µg/mL	> 32 µg/mL	> 32 µg/mL	1500 nM	> 32 µg/mL	Active				
CNC(=O)C[C@@H]1NC(=O)c2csc(n2)-c2ccc(-c3nc(NC(=O)O[C@H]4C[C@@H](C(=O)O)C4)cs3)nc2-c2csc(n2)-c2csc(n2)[C@H]([C@@H](O)c2ccccc2)NC(=O)CNC(=O)c2nc(sc2COC)[C@H](C(C)C)NC(=O)c2nc1sc2C	0.06 µg/mL (≈ 0.0484 µM)	0.06 µg/mL (≈ 0.0484 µM)	0.03 µg/mL (≈ 0.0242 µM)		1 µg/mL (≈ 0.807 µM)	Active	2.9 mg/kg	1 mg/kg		
CNC(=O)C[C@@H]1NC(=O)c2csc(n2)-c2ccc(-c3nc(NC(=O)[C@H](C)CCC(=O)O)cs3)nc2-c2csc(n2)-c2csc(n2)[C@H]([C@@H](O)c2ccccc2)NC(=O)CNC(=O)c2nc(sc2COC)[C@H](C(C)C)NC(=O)c2nc1sc2C	0.25 µg/mL (≈ 0.204 µM)	0.25 µg/mL (≈ 0.204 µM)	0.5 µg/mL (≈ 0.408 µM)		4 µg/mL (≈ 3.27 µM)	Active	10.6 mg/kg	11.1 mg/kg	inactive	
